Experimental data published in ChEMBL document CHEMBL4680175, “Sulfonamide-based ring-fused analogues for CAN508 as novel carbonic anhydrase inhibitors endowed with antitumor activity: Design, synthesis, and in vitro biological evaluation” (Eur J Med Chem, 2020).
Calls of active or inactive are those of the source. The calls are words filed in the database; no cut-off is given here.

Columns and labels:
MCF7 [1] = assay: Induction of apoptosis in human MCF7 cells assessed as early apoptotic cells by Annexin V-FITC/propidium iodide staining based flow cytometric analysis (reference value: 0.47 %); assay type: functional
MDA-MB-468 [2] = assay: Antiproliferative activity against human MDA-MB-468 cells measured after 48 hrs under CoCl2-induced hypoxic condition by MTT assay; assay type: functional, cell-based; settings: MDA-MB-468, 48 h
MCF7 [3] = assay: Induction of apoptosis in human MCF7 cells assessed as late apoptotic cells by Annexin V-FITC/propidium iodide staining based flow cytometric analysis (reference value: 0.29 %); assay type: functional
Hs-578T = assay: Antitumor activity against human HS 578T cells assessed as cell growth inhibition at 10 uM incubated for 48 hrs by sulforhodamine B assay; assay type: functional; settings: read-out: GI
In short: (§1)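 NCI Drug Evaluation Branch protocol: primary single-dose screen at 10 μM across a 57-line human cancer panel. Drug exposure is 48 h. Cell growth and viability are read by sulforhodamine B assay. Data are given as a mean graph of percent growth of treated cells and reported as percentage growth inhibition (GI%).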

MCF7 [4] = assay: Induction of cell cycle arrest in human MCF7 cells assessed as accumulation at G2/M phase at IC50 concentration incubated for 24 hrs by PI/RNase staining based flow cytometric analysis; assay type: functional
In short: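 Cells were washed in ice-cold PBS, fixed in ice-cold 70% ethanol, treated with 100 µg/mL RNase and stained with 40 µg/mL PI. DNA content was read by flow cytometry, with sub-G1 compared against control.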

HOP-92 = assay: Antitumor activity against human HOP92 cells assessed as cell growth inhibition at 10 uM incubated for 48 hrs by sulforhodamine B assay; assay type: functional; settings: read-out: GI; in short: as §1
MCF7 [5] = assay: Antiproliferative activity against human MCF7 cells measured after 48 hrs under normoxic condition by MTT assay; assay type: functional, cell-based; settings: MCF7, 48 h
MDA-MB-468 [6] = assay: Antiproliferative activity against human MDA-MB-468 cells measured after 48 hrs under normoxic condition by MTT assay; assay type: functional, cell-based; settings: MDA-MB-468, 48 h
MCF7 [7] = assay: Antiproliferative activity against human MCF7 cells measured after 48 hrs under CoCl2-induced hypoxic condition by MTT assay; assay type: functional, cell-based; settings: MCF7, 48 h
MCF7 [8] = assay: Induction of apoptosis in human MCF7 cells assessed as necrotic cells by Annexin V-FITC/propidium iodide staining based flow cytometric analysis (reference value: 1.3 %); assay type: functional
Malme-3M = assay: Antitumor activity against human MALME-3M cells assessed as cell growth inhibition at 10 uM incubated for 48 hrs by sulforhodamine B assay; assay type: functional; settings: read-out: GI; in short: as §1

IC50 (MDA-MB-468 [2]): 11.3 µM | IC50 (MCF7 [5]): 2.96 µM | IC50 (MDA-MB-468 [6]): 5.38 µM | IC50 (MCF7 [7]): 7.73 µM
SMILES: N#Cc1c(-c2ccc(F)cc2)nc2c(/N=N/c3ccc(S(N)(=O)=O)cc3)c(N)nn2c1N
Activity (MCF7 [1]): 6.58% | Activity (MCF7 [3]): 10.89% | inhibition of growth at 10 µM (Hs-578T): 23% | Activity (MCF7 [4]): Active | inhibition of growth at 10 µM (HOP-92): 58% | Activity (MCF7 [8]): 1.75% | inhibition of growth at 10 µM (Malme-3M): 20%
